Data reported in ChEMBL document CHEMBL4364238, “Discovery of BNC375, a Potent, Selective, and Orally Available Type I Positive Allosteric Modulator of α7 nAChRs” (ACS Med Chem Lett, 2019).
Values after ≈ are worked out from the molar mass of the structure shown. Each block holds one compound with its values, some of them ahead of it. Active and inactive are the calls of the source. The rule behind the calls is not given here.

How the values were obtained:
[1] = target: Neuronal acetylcholine receptor subunit alpha-7 (Rattus norvegicus) (UniProt Q05941); assay: Positive allosteric modulator activity at rat alpha7 nAChR expressed in GH4C1 cells assessed as potentiation of acetylcholine response at 3 uM at -70 mV holding potential preincubated for 30 secs followed by co-application with acetylcholine by automated patch clamp assay; assay type: cell-based
Sequence of Neuronal acetylcholine receptor subunit alpha-7 (Rattus norvegicus) (Q05941 whole entry): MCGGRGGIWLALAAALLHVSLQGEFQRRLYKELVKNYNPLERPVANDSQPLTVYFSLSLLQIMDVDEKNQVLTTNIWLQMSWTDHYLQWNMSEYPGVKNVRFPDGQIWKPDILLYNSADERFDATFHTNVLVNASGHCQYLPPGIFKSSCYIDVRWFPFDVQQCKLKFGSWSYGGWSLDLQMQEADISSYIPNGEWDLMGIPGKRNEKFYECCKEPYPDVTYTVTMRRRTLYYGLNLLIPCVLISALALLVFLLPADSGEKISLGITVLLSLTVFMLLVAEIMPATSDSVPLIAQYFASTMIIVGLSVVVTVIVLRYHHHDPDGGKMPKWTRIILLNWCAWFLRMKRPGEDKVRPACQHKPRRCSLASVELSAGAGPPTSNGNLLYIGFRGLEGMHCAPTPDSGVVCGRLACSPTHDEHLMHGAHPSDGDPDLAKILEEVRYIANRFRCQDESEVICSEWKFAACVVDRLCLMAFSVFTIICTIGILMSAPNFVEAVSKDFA
Outline: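 Automated planar patch clamp on stable GH4C1 (rat) cell lines expressing rat α7 nAChR; test compound at 3 μM with an EC₂₀ acetylcholine challenge; percent change in peak current versus acetylcholine alone taken as P₃.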

[2] = target: Neuronal acetylcholine receptor subunit alpha-7 (Rattus norvegicus) (UniProt Q05941); assay: (§1) Positive allosteric modulatory activity at rat alpha7 nAChR expressed in GH4C1 cells assessed as AUC of potentiation of peak current at -70 mV holding potential preincubated for 30 secs followed by co-application with acetylcholine by manual patch clamp assay relative to peak current potentiation; assay type: cell-based
Outline: (§2)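 Conventional manual patch-clamp with a fast-application system on stable GH4C1 cells expressing rat α7 nAChR; currents evoked by acetylcholine with and without test compound; peak-current change relative to acetylcholine alone gives potentiation (P₃ at 3 μM; concentration–response for EC₅₀ and Pmax).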

[3] = Solubility of the compound at pH 6.5; assay type: physicochemical; conditions: buffer
[4] = target: Neuronal acetylcholine receptor subunit alpha-7 (Rattus norvegicus) (UniProt Q05941); assay: as §1, with “of acetylcholine response at 3 uM” for “of peak current”, “by automated” for “by manual”, “to potentiation of” for “to peak”, “current response” for “current potentiation”; assay type: cell-based
[5] = Stability in human liver microsomes assessed as hepatic extraction ratio at 1 uM measured for 45 mins by LC-MS/MS analysis; assay type: ADME, Microsome; conditions: read-out: ERH
[6] = target: Neuronal acetylcholine receptor subunit alpha-7 (Rattus norvegicus, UniProt Q05941); assay: Positive allosteric modulatory activity at rat alpha7 nAChR expressed in GH4C1 cells assessed as potentiation of acetylcholine response at -70 mV holding potential preincubated for 30 secs followed by co-application with acetylcholine by manual patch clamp assay; assay type: cell-based; outline: as §2
Sequence of Neuronal acetylcholine receptor subunit alpha-7 (Q05941 whole entry): as above

[7] = Apparent permeability in human Caco2 cells; assay type: ADME, cell-based; conditions: Caco-2
[8] = Solubility of the compound at pH 2; assay type: physicochemical; conditions: buffer
Mus musculus [9] = assay: Reversal of scopolamine-induced memory impairment in mouse assessed as increase in spontaneous alteration at 3 mg/kg, po administered with compond and scopolamine at 60 mins and 30 mins respectively prior to test by T-maze test; assay type: functional; conditions: read-out: INH
Outline: (§3)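 Mouse T-maze continuous alternation task with scopolamine-induced impairment of spontaneous alternation; compound given orally in saline-based vehicle with 25% Cremophor ELP over 0.003–10.0 mg/kg; group means compared by one-way ANOVA then Fisher's PLSD, p < 0.05 significant.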

[10] = Oral bioavailability in Sprague-Dawley rat; assay type: ADME, organism-based; conditions: in vivo
[11] = Half life in Sprague-Dawley rat plasma at 4 mg/kg administered as single IV bolus dose; assay type: ADME, organism-based
Outline: (§4)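 Single IV bolus of 4.0 mg/kg in male Sprague–Dawley rats; dosing solution 1.1 mg/mL in saline-based vehicle with 0.1 M hydroxypropyl-β-cyclodextrin and 10% (v/v) DMSO; plasma pharmacokinetic parameters derived.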

Mus musculus [12] = assay: Reversal of scopolamine-induced memory impairment in mouse assessed as increase in spontaneous alteration at 0.03 mg/kg, po administered with compond and scopolamine at 60 mins and 30 mins respectively prior to test by T-maze test; assay type: functional; outline: as §3
[13] = Dose normalized AUC (0 to infinity) in Sprague-Dawley rat at 4 mg/kg administered as single IV bolus dose; assay type: ADME, organism-based; conditions: in vivo; outline: as §4
[14] = Lipophilicity, log D of the compound at pH 7.4; assay type: physicochemical; conditions: buffer
Mus musculus [15] = assay: Reversal of scopolamine-induced memory impairment in mouse assessed as increase in spontaneous alteration at 0.003 mg/kg, po administered with compond and scopolamine at 60 mins and 30 mins respectively prior to test by T-maze test; assay type: functional; outline: as §3
[16] = Volume of distribution at steady state in Sprague-Dawley rat at 4 mg/kg administered as single IV bolus dose; assay type: ADME, organism-based; conditions: in vivo, read-out: Vdss; outline: as §4
Mus musculus [17] = assay: Reversal of scopolamine-induced memory impairment in mouse assessed as increase in spontaneous alteration at 1 mg/kg, po administered with compond and scopolamine at 60 mins and 30 mins respectively prior to test by T-maze test; assay type: functional; conditions: read-out: INH; outline: as §3
[18] = Plasma clearance in Sprague-Dawley rat at 4 mg/kg administered as single IV bolus dose; assay type: ADME, organism-based; outline: as §4
Mus musculus [19] = assay: Reversal of scopolamine-induced memory impairment in mouse assessed as increase in spontaneous alteration at 0.3 mg/kg, po administered with compond and scopolamine at 60 mins and 30 mins respectively prior to test by T-maze test; assay type: functional; outline: as §3
[20] = target: Neuronal acetylcholine receptor subunit alpha-7 (Rattus norvegicus) (UniProt Q05941); assay: Positive allosteric modulatory activity at rat alpha7 nAChR expressed in GH4C1 cells assessed as potentiation of peak current at -70 mV holding potential preincubated for 30 secs followed by co-application with acetylcholine by manual patch clamp assay relative to acetylcholine-induced peak current; assay type: cell-based; outline: as §2
[21] = Stability in mouse liver microsomes assessed as hepatic extraction ratio at 1 uM measured for 45 mins by LC-MS/MS analysis; assay type: ADME, Microsome; conditions: read-out: ERH
Mus musculus [22] = assay: Reversal of scopolamine-induced memory impairment in mouse assessed as percentage of increase in spontaneous alteration at 10 mg/kg, po administered with compond and scopolamine at 60 mins snd 30 mins respectively prior to test by T-maze test; assay type: functional; conditions: read-out: INH; outline: as §3
[23] = target: Neuronal acetylcholine receptor subunit alpha-7 (Rattus norvegicus) (UniProt Q05941); assay: Positive allosteric modulatory activity at rat alpha7 nAChR expressed in GH4C1 cells assessed as potentiation of acetylcholine response at 3 uM at -70 mV holding potential preincubated for 30 secs followed by co-application with acetylcholine by manual patch clamp assay; assay type: cell-based; outline: as §2
Mus musculus [24] = assay: Reversal of scopolamine-induced memory impairment in mouse assessed as increase in spontaneous alteration at 3 to 30 mg/kg, ip administered with compond and scopolamine at 60 mins snd 30 mins respectively prior to test by T-maze test; assay type: functional, organism-based
Outline: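 Mouse T-maze continuous alternation task; reversal of scopolamine-induced loss of spontaneous alternation after ip or oral doses of 3 and 30 mg/kg; significant doses reported.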

[25] = target: Neuronal acetylcholine receptor subunit alpha-7 (Rattus norvegicus) (UniProt Q05941); assay: as §1, with “of acetylcholine response at 3 uM” for “of peak current”, “to potentiation of” for “to peak”, “current response” for “current potentiation”; assay type: cell-based; outline: as §2

Activity [1]: 8660%
SMILES: Cc1cc(F)ccc1NCC1C(c2ccc(S(N)(=O)=O)cc2)C1(C)C (racemic)

Activity [1]: 720%
SMILES: COc1ccc(Cl)cc1NCC1C(c2ccc(S(=O)(=O)NO)cc2)C1(C)C (racemic)

Activity [1]: < 100%
SMILES: CC(C)(C)c1cc(NCC2C(c3ccc(S(N)(=O)=O)cc3)C2(C)C)no1 (racemic)

Ratio [2]: 1.7 | solubility [3]: 1.6 to 3.1 µg/mL (≈ 4.05 to 7.85 µM) | Ratio [4]: 3.1 | hepatic extraction ratio at 0.75 h, 1 µM [5]: 0.84 | EC50 [6]: 1900 nM | Papp [7]: 11 ×10⁻⁶ cm/s | solubility [8]: > 100 µg/mL | bioavailability [10]: 62% | half-life [11]: 72 min | Activity [1]: 1160% | AUC/dose [13]: 1.2 µM·h/mg | logD [14]: 4.2 | Vd [16]: 1.8 L/kg | clearance [18]: 35 mL/min/kg | Emax [20]: 1570% | hepatic extraction ratio at 0.75 h, 1 µM [21]: 0.79
SMILES: COc1ccc(Cl)cc1NC[C@@H]1[C@@H](c2ccc(S(N)(=O)=O)cc2)C1(C)C
percent reversal of scopolamine-induced memory impairment at 3 mg/kg (Mus musculus [9]): 78% | inhibition in vivo at 0.03 mg/kg (Mus musculus [12]): 51% | inhibition in vivo at 0.003 mg/kg (Mus musculus [15]): -9% | percent reversal of scopolamine-induced memory impairment (increase in spontaneous alternation) at 1 mg/kg (Mus musculus [17]): 78% | inhibition in vivo at 0.3 mg/kg (Mus musculus [19]): 62%

Activity [1]: 460%
SMILES: Cc1ccc(F)cc1NC[C@@H]1[C@@H](c2ccc(S(N)(=O)=O)cc2)C1(C)C
percent reversal of scopolamine-induced memory impairment at 3 mg/kg (Mus musculus [9]): 0% | percent increase in spontaneous alternation at 10 mg/kg (Mus musculus [22]): 10% | percent reversal of scopolamine-induced memory impairment (increase in spontaneous alternation) at 1 mg/kg (Mus musculus [17]): -9%

Activity [1]: 3000%
SMILES: CC1(C)C(CNc2cncc(F)c2)C1c1ccc(S(N)(=O)=O)cc1 (racemic)

Activity [1]: 130%
SMILES: Cc1ncccc1NCC1C(c2ccc(S(N)(=O)=O)cc2)C1(C)C (racemic)

Activity [1]: 2860%
SMILES: CC1(C)[C@@H](CNc2ccc(F)cc2C(F)(F)F)[C@@H]1c1ccc(S(N)(=O)=O)cc1
percent reversal of scopolamine-induced memory impairment at 3 mg/kg (Mus musculus [9]): 39% | percent increase in spontaneous alternation at 10 mg/kg (Mus musculus [22]): 79% | percent reversal of scopolamine-induced memory impairment (increase in spontaneous alternation) at 1 mg/kg (Mus musculus [17]): 40%

Activity [1]: 8170%
SMILES: COc1ccc(C(F)(F)F)cc1NCC1C(c2ccc(S(N)(=O)=O)cc2)C1(C)C (racemic)

Activity [1]: 12300%
SMILES: Cc1ccc(Cl)cc1NCC1C(c2ccc(S(N)(=O)=O)cc2)C1(C)C (racemic)

Activity [1]: 2420%
SMILES: COc1ncccc1NCC1C(c2ccc(S(N)(=O)=O)cc2)C1(C)C (racemic)

Activity [1]: 8170%
SMILES: CC1(C)[C@@H](CNc2ccc(F)cc2OC(F)F)[C@@H]1c1ccc(S(N)(=O)=O)cc1
percent reversal of scopolamine-induced memory impairment at 3 mg/kg (Mus musculus [9]): 16% | percent increase in spontaneous alternation at 10 mg/kg (Mus musculus [22]): 51% | percent reversal of scopolamine-induced memory impairment (increase in spontaneous alternation) at 1 mg/kg (Mus musculus [17]): 46%

Activity [1]: 470%
SMILES: Cc1cc(F)ccc1NC[C@@H]1[C@@H](c2ccc(S(N)(=O)=O)cc2)C1(C)C

Activity [1]: 2570 to 9890%
SMILES: CC1(C)C(CNc2ccccc2)C1c1ccc(S(N)(=O)=O)cc1 (racemic)

solubility [3]: 3.1 to 6.3 µg/mL (≈ 7.58 to 15.4 µM) | Activity [23]: 420% | Activity [1]: 660% | logD [14]: 3.7 | Ratio [25]: 5.6
SMILES: COc1ccc(Cl)cc1NC(=O)C1C(c2ccc(S(N)(=O)=O)cc2)C1(C)C (racemic)
inhibition (Mus musculus [24]): Active

Activity [1]: 410%
SMILES: CC1(C)[C@H](CNc2ccc(F)cc2C(F)(F)F)[C@H]1c1ccc(S(N)(=O)=O)cc1
percent reversal of scopolamine-induced memory impairment at 3 mg/kg (Mus musculus [9]): 38% | percent increase in spontaneous alternation at 10 mg/kg (Mus musculus [22]): -9% | percent reversal of scopolamine-induced memory impairment (increase in spontaneous alternation) at 1 mg/kg (Mus musculus [17]): -18%

Activity [1]: 17400%
SMILES: Cc1ccc(F)cc1NC[C@H]1[C@H](c2ccc(S(N)(=O)=O)cc2)C1(C)C
